As a reminder, the inhibition is the drop in the measured response relative to a control, in per cent.

Experimental findings from ChEMBL document CHEMBL2417369, “Synthesis and evaluation of heteroaryl substituted diazaspirocycles as scaffolds to probe the ATP-binding site of protein kinases” (Bioorg Med Chem, 2013) are described below.

Molecules are shown by their SMILES.

For one experiment, the species on record is Homo sapiens. In words: Inhibition of PKA (unknown origin) at 30 uM by microfluidic mobility shift assay relative to control. The essentials: (§1)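 Single-point screen in a 24-enzyme kinase panel using a microfluidic assay. Each compound was tested at […] with ATP at roughly the Km for each enzyme. The pan-AGC inhibitor H-89 served as an internal control on every plate.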

Experiment [1] addresses T1, Serine/threonine-protein kinase Chk1 (Homo sapiens) (UniProt O14757).
T1 sequence (whole entry): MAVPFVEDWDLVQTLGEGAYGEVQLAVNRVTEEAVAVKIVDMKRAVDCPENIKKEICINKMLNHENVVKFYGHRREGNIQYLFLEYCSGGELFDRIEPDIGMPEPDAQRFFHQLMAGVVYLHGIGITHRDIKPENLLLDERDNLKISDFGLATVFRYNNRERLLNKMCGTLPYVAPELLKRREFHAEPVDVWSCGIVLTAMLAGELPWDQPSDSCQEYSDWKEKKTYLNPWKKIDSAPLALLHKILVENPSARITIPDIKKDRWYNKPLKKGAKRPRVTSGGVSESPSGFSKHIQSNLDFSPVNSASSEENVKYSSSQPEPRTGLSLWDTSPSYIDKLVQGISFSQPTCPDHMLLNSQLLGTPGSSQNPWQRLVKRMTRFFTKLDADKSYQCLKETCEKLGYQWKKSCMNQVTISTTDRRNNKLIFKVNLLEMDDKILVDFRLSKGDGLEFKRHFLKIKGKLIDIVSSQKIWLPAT
In words: Inhibition of CHK1 (unknown origin) at 30 uM by microfluidic mobility shift assay relative to control. The essentials: as §1

In experiment [2] the target is T2, Aurora kinase A (Homo sapiens) (UniProt O14965).
T2 sequence (whole entry): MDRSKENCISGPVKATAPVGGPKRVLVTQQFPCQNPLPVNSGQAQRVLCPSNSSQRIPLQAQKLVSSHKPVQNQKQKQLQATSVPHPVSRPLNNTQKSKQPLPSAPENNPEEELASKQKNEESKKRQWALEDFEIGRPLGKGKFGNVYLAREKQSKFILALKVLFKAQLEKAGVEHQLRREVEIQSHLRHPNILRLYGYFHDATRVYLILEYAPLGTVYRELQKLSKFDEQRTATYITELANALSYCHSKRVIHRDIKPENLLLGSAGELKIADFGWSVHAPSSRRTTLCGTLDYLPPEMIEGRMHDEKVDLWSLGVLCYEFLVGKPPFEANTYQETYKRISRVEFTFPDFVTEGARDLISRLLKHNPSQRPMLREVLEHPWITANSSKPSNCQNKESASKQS
In words: Inhibition of AURA (unknown origin) at 30 uM by microfluidic mobility shift assay relative to control. The gist of the method: as §1

For experiment [3], the target named is Glycogen synthase kinase-3 beta (Homo sapiens, UniProt P49841). In words: Inhibition of GSK3beta (unknown origin) at 30 uM by microfluidic mobility shift assay relative to control. The gist of the method: as §1
Experiment [4] concerns the target RAC-alpha serine/threonine-protein kinase (Homo sapiens, UniProt P31749). In words: Inhibition of AKT1 (unknown origin) at 30 uM by microfluidic mobility shift assay relative to control. The essentials: as §1
Experiment [5] has as its target Mitogen-activated protein kinase 3 (Homo sapiens, UniProt P27361). In words: Inhibition of ERK1 (unknown origin) at 30 uM by microfluidic mobility shift assay relative to control. The essentials:
as §1

Experiment [6] concerns the target Serine/threonine-protein kinase Chk2 (Homo sapiens, UniProt O96017). In words: Inhibition of CHK2 (unknown origin) at 30 uM by microfluidic mobility shift assay relative to control. The essentials:
as §1

For experiment [7], the target named is Tyrosine-protein kinase Lyn (Homo sapiens, UniProt P07948). In words: Inhibition of LYN (unknown origin) at 30 uM by microfluidic mobility shift assay relative to control. The gist of the method:
as §1

Experiment [8] has as its target Tyrosine-protein kinase ABL1 (Homo sapiens, UniProt P00519). In words: Inhibition of ABL (unknown origin) at 30 uM by microfluidic mobility shift assay relative to control. The essentials: as §1
The target in experiment [9] is Mitogen-activated protein kinase 1 (Homo sapiens, UniProt P28482). In words: Inhibition of ERK2 (unknown origin) at 30 uM by microfluidic mobility shift assay relative to control. The gist of the method: as §1
Experiment [10] addresses MAP kinase-activated protein kinase 2 (Homo sapiens) (UniProt P49137). In words: Inhibition of MK2 (unknown origin) at 30 uM by microfluidic mobility shift assay relative to control. The essentials: as §1
Experiment [11] concerns the target Mitogen-activated protein kinase 14 (Homo sapiens) (UniProt Q16539). In words: Inhibition of p38alpha (unknown origin) at 30 uM by microfluidic mobility shift assay relative to control. The essentials: as §1
Experiment [12] concerns the target Tyrosine-protein kinase Lck (Homo sapiens, UniProt P06239). In words: Inhibition of LCK (unknown origin) at 30 uM by microfluidic mobility shift assay relative to control. The essentials:
as §1

Experiment [13] deals with Ribosomal protein S6 kinase alpha-5 (Homo sapiens, UniProt O75582). In words: Inhibition of MSK1 (unknown origin) at 30 uM by microfluidic mobility shift assay relative to control. The gist of the method: as §1
In experiment [14] the target is Insulin receptor (Homo sapiens) (UniProt P06213). In words: Inhibition of INSR (unknown origin) at 30 uM by microfluidic mobility shift assay relative to control. The essentials: as §1
Experiment [15] concerns the target T3, Serine/threonine-protein kinase D2 (Homo sapiens) (UniProt Q9BZL6).
T3 sequence (whole entry): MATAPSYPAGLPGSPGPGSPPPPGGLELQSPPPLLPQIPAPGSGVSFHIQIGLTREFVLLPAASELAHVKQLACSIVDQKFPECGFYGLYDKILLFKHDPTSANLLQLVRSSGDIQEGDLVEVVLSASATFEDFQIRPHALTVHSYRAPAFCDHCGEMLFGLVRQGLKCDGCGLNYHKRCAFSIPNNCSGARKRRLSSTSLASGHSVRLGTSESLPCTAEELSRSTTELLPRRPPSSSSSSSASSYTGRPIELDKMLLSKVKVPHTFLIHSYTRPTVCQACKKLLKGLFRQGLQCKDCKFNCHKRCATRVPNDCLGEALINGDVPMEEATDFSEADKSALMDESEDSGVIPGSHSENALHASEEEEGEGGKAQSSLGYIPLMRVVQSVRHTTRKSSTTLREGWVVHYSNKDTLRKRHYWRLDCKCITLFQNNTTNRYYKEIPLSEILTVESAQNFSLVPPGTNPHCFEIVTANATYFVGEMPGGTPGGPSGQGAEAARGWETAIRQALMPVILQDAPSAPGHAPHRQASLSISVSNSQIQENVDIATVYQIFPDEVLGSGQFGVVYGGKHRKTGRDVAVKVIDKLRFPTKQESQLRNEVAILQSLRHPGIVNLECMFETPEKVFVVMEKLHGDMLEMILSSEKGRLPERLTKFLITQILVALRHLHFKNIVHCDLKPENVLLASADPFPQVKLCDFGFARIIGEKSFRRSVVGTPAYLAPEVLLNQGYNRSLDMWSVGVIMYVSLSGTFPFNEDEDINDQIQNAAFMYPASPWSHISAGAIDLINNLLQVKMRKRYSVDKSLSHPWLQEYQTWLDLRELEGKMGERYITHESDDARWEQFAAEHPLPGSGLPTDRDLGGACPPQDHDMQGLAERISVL
In words: Inhibition of PKD2 (unknown origin) at 30 uM by microfluidic mobility shift assay relative to control. The essentials:
as §1

Chain of Tyrosine-protein kinase Lck (P06239 2-509 limits assumed): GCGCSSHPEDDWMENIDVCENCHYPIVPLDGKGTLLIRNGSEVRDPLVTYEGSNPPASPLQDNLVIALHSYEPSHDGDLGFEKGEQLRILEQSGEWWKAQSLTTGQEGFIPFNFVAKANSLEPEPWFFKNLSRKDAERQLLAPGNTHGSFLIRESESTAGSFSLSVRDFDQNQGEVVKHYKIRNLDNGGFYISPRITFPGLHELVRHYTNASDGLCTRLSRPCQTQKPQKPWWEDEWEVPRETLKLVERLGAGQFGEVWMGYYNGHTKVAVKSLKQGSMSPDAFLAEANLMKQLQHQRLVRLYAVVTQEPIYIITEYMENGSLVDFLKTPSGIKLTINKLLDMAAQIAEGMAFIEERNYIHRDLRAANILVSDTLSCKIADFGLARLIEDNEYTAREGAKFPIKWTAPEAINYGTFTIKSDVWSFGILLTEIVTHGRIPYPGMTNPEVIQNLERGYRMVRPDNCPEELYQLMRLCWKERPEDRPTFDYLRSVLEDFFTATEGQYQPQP
Chain of Insulin receptor (Homo sapiens) (P06213 28-758 limits assumed): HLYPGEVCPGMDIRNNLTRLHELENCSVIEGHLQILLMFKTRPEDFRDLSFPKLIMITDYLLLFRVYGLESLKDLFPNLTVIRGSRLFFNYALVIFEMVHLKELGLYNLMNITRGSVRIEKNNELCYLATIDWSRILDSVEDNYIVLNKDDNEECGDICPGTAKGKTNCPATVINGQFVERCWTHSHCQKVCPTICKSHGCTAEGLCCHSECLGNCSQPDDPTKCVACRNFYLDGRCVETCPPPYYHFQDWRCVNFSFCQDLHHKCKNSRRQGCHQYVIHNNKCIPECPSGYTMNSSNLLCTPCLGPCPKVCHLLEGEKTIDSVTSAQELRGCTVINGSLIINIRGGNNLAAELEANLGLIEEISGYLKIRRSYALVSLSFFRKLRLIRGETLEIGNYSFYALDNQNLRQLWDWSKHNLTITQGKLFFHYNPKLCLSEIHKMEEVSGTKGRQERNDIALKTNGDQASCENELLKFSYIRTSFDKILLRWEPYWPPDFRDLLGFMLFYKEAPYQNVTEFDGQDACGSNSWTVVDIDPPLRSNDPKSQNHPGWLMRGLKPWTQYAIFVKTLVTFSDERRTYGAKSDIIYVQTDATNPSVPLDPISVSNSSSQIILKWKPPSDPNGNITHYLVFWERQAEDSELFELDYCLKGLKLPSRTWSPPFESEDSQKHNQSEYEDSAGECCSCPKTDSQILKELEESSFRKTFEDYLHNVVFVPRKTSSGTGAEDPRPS
Chain of Insulin receptor (Homo sapiens) (P06213 763-1382 limits assumed): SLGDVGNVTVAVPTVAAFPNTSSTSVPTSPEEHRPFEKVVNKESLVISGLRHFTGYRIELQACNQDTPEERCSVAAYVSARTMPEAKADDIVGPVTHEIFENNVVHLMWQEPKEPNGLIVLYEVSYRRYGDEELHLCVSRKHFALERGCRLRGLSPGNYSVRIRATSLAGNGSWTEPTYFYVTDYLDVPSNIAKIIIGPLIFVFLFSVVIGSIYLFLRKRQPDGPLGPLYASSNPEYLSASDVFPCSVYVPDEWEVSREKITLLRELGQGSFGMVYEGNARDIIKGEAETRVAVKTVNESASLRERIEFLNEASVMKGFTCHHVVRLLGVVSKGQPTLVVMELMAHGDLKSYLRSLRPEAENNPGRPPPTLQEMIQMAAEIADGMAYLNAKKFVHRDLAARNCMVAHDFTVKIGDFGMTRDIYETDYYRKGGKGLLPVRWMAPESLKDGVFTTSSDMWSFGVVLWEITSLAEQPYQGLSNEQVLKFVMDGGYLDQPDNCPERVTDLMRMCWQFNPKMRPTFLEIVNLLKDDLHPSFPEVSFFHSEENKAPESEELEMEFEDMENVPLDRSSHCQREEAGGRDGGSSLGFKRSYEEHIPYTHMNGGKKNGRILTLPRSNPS
Chain of Ribosomal protein S6 kinase alpha-5 (O75582 whole entry, looked up): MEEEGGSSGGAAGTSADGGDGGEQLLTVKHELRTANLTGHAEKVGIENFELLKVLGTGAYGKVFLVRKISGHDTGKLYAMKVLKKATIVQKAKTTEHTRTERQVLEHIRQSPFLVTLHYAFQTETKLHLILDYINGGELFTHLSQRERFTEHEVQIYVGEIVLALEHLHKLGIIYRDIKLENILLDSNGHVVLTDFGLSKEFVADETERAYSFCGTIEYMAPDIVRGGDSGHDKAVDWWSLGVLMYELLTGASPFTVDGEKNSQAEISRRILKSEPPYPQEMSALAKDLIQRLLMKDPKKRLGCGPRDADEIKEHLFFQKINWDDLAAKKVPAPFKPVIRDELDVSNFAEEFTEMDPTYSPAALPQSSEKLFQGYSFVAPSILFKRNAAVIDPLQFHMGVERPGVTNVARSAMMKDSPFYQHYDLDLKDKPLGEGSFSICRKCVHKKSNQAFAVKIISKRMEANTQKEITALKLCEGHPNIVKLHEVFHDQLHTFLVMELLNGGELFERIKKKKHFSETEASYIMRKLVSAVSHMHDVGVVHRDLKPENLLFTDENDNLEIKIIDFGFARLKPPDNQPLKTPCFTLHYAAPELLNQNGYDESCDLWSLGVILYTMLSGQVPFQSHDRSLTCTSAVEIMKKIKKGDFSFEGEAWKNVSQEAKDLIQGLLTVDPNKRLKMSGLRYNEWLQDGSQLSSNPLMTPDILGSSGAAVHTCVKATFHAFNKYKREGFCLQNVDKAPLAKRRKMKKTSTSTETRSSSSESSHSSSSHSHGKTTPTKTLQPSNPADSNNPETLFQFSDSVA
Chain of Tyrosine-protein kinase Lyn (P07948 2-512 limits assumed): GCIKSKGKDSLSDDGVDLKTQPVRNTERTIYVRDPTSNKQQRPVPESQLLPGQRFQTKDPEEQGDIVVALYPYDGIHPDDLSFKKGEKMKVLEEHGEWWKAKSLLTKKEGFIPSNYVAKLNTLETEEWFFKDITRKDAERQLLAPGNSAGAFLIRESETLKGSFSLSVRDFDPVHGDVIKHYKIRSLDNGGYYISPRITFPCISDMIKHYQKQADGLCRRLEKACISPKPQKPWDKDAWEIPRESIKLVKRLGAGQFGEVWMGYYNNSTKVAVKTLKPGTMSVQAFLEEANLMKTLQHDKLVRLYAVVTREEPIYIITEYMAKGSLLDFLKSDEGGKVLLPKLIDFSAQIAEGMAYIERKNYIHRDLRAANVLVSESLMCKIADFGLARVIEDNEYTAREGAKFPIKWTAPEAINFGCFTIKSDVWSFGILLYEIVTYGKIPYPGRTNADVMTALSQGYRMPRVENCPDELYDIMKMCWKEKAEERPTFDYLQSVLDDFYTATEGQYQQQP
Chain of Tyrosine-protein kinase ABL1 (P00519 whole entry): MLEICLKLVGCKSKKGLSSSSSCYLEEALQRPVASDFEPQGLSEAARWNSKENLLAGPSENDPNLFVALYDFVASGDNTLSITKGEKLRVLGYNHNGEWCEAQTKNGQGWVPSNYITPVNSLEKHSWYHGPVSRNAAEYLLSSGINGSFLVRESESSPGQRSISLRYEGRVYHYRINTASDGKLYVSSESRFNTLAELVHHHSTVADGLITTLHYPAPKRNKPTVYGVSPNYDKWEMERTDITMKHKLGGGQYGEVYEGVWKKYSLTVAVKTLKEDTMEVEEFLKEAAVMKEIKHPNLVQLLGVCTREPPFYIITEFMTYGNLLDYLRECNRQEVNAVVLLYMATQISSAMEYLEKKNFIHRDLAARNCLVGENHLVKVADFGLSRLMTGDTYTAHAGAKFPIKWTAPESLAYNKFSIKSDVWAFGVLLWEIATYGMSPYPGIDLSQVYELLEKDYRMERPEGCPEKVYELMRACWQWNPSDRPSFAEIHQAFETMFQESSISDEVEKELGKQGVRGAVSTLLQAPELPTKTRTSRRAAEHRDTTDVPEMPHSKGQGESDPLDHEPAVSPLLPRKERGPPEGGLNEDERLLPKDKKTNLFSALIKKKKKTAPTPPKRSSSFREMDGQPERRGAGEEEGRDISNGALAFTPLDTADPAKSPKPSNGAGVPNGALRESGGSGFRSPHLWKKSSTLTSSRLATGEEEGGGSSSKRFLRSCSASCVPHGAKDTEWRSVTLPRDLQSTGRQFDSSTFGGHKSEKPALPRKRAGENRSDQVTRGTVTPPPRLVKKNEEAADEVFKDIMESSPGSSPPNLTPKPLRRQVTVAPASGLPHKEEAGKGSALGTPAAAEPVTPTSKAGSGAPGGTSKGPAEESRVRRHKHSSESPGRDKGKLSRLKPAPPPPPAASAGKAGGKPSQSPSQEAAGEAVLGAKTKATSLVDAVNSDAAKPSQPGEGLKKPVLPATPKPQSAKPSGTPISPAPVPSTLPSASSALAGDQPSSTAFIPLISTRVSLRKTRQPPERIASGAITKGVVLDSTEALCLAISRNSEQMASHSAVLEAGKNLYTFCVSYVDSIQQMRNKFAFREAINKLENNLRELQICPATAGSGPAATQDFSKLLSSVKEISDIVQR
Chain of MAP kinase-activated protein kinase 2 (Homo sapiens) (P49137 whole entry, looked up): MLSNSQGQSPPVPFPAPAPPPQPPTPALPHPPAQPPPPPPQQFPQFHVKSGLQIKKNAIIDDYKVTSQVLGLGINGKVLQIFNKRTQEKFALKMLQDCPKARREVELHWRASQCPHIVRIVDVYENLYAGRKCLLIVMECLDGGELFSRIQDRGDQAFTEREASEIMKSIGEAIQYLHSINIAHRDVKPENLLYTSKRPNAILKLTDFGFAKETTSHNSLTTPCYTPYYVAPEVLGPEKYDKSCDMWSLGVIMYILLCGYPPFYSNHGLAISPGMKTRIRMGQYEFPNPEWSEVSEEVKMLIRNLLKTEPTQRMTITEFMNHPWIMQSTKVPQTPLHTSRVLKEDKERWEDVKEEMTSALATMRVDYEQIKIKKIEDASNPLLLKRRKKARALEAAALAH

Take `c1ccc(CC2CCNC3(CCN(c4ncnc5[nH]cnc45)CC3)C2)cc1` (racemic): the inhibition in the experiment filed under Homo sapiens is 101%; in experiment [1], 84%; in [2], 64%; in experiment [3] it was 21%; in experiment [4], 101%; in experiment [5] it was 66%. Moreover, the inhibition in experiment [6] amounted to 98%; in [7] it was 53%; in experiment [8] it was 16%; in experiment [9] it was 74%; in experiment [10], 3%; in experiment [11], 10%. Further, the inhibition stood at 60% in experiment [12], 100% in [13], 0% in experiment [14] and 84% in experiment [15].
